For seven molecules, MIC, IC50 and EC50 results are on record in ChEMBL document CHEMBL1145814, “Antiretroviral activity of semisynthetic derivatives of glycopeptide antibiotics” (J Med Chem, 2003).

For assay [1], the species on record is Mus musculus. Briefly: Minimal inhibitory concentration required to cause a microscopic detectable alteration of C3H/3T3 embryo murine fibroblast cell morphology. In kind it is functional. In outline: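 Uninfected C3H/3T3 murine embryo fibroblast cultures were exposed to test compound and checked microscopically for changes in cell morphology. The MIC is the concentration causing a microscopically detectable alteration of morphology.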

In a further assay the test system is CCRF-CEM. As to the kind of experiment: Inhibitory concentration against proliferation of human T-lymphocytic (CEM) cells. Conditions: Homo sapiens, CCRF-CEM. Format: functional, cell-based. In outline: (§1)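 (5–7.5) × 10^4 cells per well were incubated with test compound at 37 °C in a humidified CO2 atmosphere. L1210 murine leukemia cells grew for 48 h, and CEM and Molt4/clone 8 human lymphocytes grew for 72 h. Cells were then counted with a Coulter counter. IC50 is the concentration inhibiting proliferation by 50%.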

Assay [2] deals with Human immunodeficiency virus 2. Briefly: Concentration required to protect human T-lymphocytic cells against the cytopathogenicity of HIV-2. In kind it is functional, organism-based. Conditions: Human immunodeficiency virus 2.
The subject of assay [3] is Human immunodeficiency virus 1. As to the kind of experiment: Effective concentration of compound required to protect human T-lymphocytic cells against the cytopathogenicity of HIV-1. To be noted: Human immunodeficiency virus 1. Format: functional, organism-based. (Damage to the host cells serves as the signal in cytopathic effect assays.)
A further assay relates to L1210. Briefly: Inhibitory concentration of compound against proliferation of murine lukemia cells L1210 was determined. In kind it is functional, cell-based. Conditions: Mus musculus. Summed up:
as §1

In another assay the test system is MOLT-4. As to the kind of experiment: Inhibitory concentration of compound against proliferation of human T-lymphocytic cells MOLT-4/C8 was determined. In kind it is functional, cell-based. In outline:
as §1

The species entered for assay [4] is Mus musculus. As to the kind of experiment: Effective concentration of compound required to protect C3H/3T3 embryo murine fibroblasts against the MSV induced transformation. Format: functional, organism-based. Conditions: Mus musculus, C3H/3T3. In outline:
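Monolayer murine embryo fibroblast C3H/3T3 cultures were infected with Moloney murine sarcoma virus at 75 focus-forming units and cultured with test compound. Transformation was examined microscopically on day 6 postinfection. EC50 is the concentration protecting cells against MSV-induced transformation by 50%.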

Each structure is given as a SMILES string. Values after ≈ are worked out from the molar mass of the structure shown.

With `CN[C@H](CC(C)C)C(=O)N[C@H]1C(=O)N[C@@H](CC(N)=O)C(=O)N[C@H]2C(=O)N[C@H]3C(=O)N[C@H](C(=O)N[C@H](C(=O)NCc4ccc(-c5ccccc5)cc4)c4cc(O)cc(O)c4-c4cc3ccc4O)[C@H](O[C@H]3C[C@](C)(N)[C@@H](O)[C@H](C)O3)c3ccc(cc3)Oc3cc2cc(c3O[C@@H]2O[C@H](CO)[C@@H](O)[C@H](O)[C@H]2O[C@H]2C[C@](C)(N)[C@@H](O)[C@H](C)O2)Oc2ccc(cc2Cl)[C@H]1O`, the MIC in the assay filed under Mus musculus [1] was 4 µM (≈ 6.89 µg/mL). Moreover, the IC50 (in general, the point on the concentration scale where inhibition reaches its midpoint) is 35 µM with CCRF-CEM, 41 µM with L1210 and 34 µM in the assay on MOLT-4. Moreover, the EC50 (in general, the concentration giving half of the maximal effect) is more than 10 µM in assay [2], more than 10 µM in assay [3] and more than 0.8 µM in the assay listed under Mus musculus [4].
Take `CCCCc1ccc(CNCc2c(O)cc3c(c2O)-c2cc(ccc2O)C2NC(=O)C4NC(=O)C5NC(=O)C(Cc6ccc(c(Cl)c6)Oc6cc4cc(c6O)Oc4ccc(cc4Cl)C(O)C(NC2=O)C(=O)N[C@H]3C(=O)NC)NC(=O)C(N)c2ccc(O)c(c2)Oc2cc(O)cc5c2)cc1` (some centres undefined): the MIC in the assay listed under Mus musculus [1] came to 20 µM (≈ 27.7 µg/mL). In addition, the half-maximal inhibitory concentration (IC50) with CCRF-CEM, in the assay on L1210 and in the assay on MOLT-4 was more than 100 µM in each case. Besides, the EC50 was 12 µM in assay [2], 9.7 µM in assay [3] and more than 4 µM in the assay listed under Mus musculus [4].
`COC(=O)[C@@H]1NC(=O)C2NC(=O)C(NC(=O)C(NC(=O)OC(C)(C)C)c3cc(Oc4ccc(CC(NC(=O)OCc5ccccc5)C(=O)O)cc4Cl)c(O)c(c3)Oc3ccc(cc3Cl)C2O)c2ccc(O)c(c2)-c2c1cc(O)c(CNC1C3CC4CC(C3)CC1C4)c2O` (some centres undefined): the MIC in the assay filed under Mus musculus [1] was more than 100 µM. Further, the IC50 in the assay with CCRF-CEM was 240 µM; in the assay on L1210 it was 95 µM; in the assay on MOLT-4, 122 µM. Further, the concentration giving a half-maximal response (EC50) in assay [2] came to 11 µM; in assay [3] it was 17 µM; in the assay listed under Mus musculus [4], 26 µM.
Turning to `COC(=O)[C@H]1NC(=O)C2NC(=O)C(NC(=O)[C@@H]3NC(=O)[C@H]4NC(=O)[C@H](NC(=O)[C@H](N)c5ccc(O)c(c5)Oc5cc4cc(O)c5C)[C@H](O)c4ccc(cc4)Oc4cc3cc(c4OC3OC(CO[C@H]4O[C@H](C)[C@@H](O)[C@@H](O)[C@@H]4O)C(O)C(O)C3OC3OC(CO)C(O)C(O)C3OC3OCC(O)C(O)C3O)Oc3ccc(cc3)[C@H]2O[C@@H]2C[C@@H](N)[C@@H](O)[C@@H](C)O2)c2ccc(O)c(c2)-c2c(O[C@@H]3O[C@H](CO)[C@@H](O)[C@@H](O)[C@@H]3O)cc(O)cc21` (some centres undefined), in the assay listed under Mus musculus [1], the MIC was more than 100 µM. Moreover, the 50% inhibitory concentration (IC50) in the assay with CCRF-CEM, in the assay on L1210 and in the assay with MOLT-4 was more than 500 µM in each case. In addition, the results for the concentration giving a half-maximal response (EC50) (in assay [2]; in assay [3]; in the assay filed under Mus musculus [4]) were more than 250 µM, more than 250 µM and more than 100 µM, respectively.
On to `CCCCOc1ccc(CNC2C(Oc3c4cc5cc3Oc3ccc(cc3Cl)C(O)C3NC(=O)C(NC(=O)C5NC(=O)C5NC(=O)C(Cc6ccc(cc6)O4)NC(=O)C(N(C)Cc4ccc(OCCCC)cc4)c4ccc(O)c(c4)Oc4cc(O)c(Cl)c5c4)c4ccc(O)c(c4)-c4c(O)cc(O)cc4[C@H](C(=O)NCCCN(C)C)NC3=O)OC(C(=O)NCCCN(C)C)C(O)C2O)cc1` (some centres undefined), for which the MIC in the assay filed under Mus musculus [1] came to 20 µM (≈ 37.6 µg/mL). Moreover, the IC50 turned out to be 80 µM in the assay on CCRF-CEM, 20 µM with L1210 and 18 µM with MOLT-4. In addition, the EC50 in assay [2] is more than 10 µM; in assay [3] it was 5 µM; in the assay listed under Mus musculus [4] it was more than 4 µM.
On to `NCCCCCCNC(=O)[C@@H]1NC(=O)C2NC(=O)C(NC(=O)C3NC(=O)C4NC(=O)C(Cc5ccc(c(Cl)c5)Oc5cc3cc(c5O)Oc3ccc(cc3Cl)C2O)NC(=O)C(N)c2ccc(O)c(c2)Oc2cc(O)cc4c2)c2ccc(O)c(c2)-c2c(O)cc(O)cc21` (some centres undefined), for which the MIC in the assay filed under Mus musculus [1] turned out to be 20 µM (≈ 25.9 µg/mL). For the same molecule, the IC50 in the assay with CCRF-CEM, in the assay on L1210 and in the assay on MOLT-4 was more than 500 µM each time. In addition, the figures for the concentration for a half-maximal effect (EC50) (in assay [2]; in assay [3]; in the assay listed under Mus musculus [4]) were 17 µM, 15 µM and more than 4 µM, respectively.
In the case of `CC(=O)N[C@@H]1[C@H](OC2c3ccc(c(Cl)c3)Oc3cc4cc(c3O[C@@H]3O[C@@H](CO)[C@@H](O)[C@H](O)[C@@H]3NC(=O)CCCCCCC(C)C)Oc3ccc(cc3Cl)C(O)C3NC(=O)C(N)c5ccc(O)c(c5)Oc5cc(O)cc(c5)C(NC3=O)C(=O)NC4C(=O)NC3C(=O)NC2C(=O)N[C@@H](C(=O)O)c2cc(O)cc(O[C@H]4O[C@H](CO)[C@@H](O)[C@@H](O)[C@@H]4O)c2-c2cc3ccc2O)O[C@@H](CO)[C@@H](O)[C@@H]1O` (some centres undefined), the MIC in the assay listed under Mus musculus [1] is more than 100 µM. For the same molecule, the IC50 in the assay with CCRF-CEM, with L1210 and in the assay on MOLT-4 was more than 500 µM each time. Also, the half-maximal effective concentration (EC50) is 100 µM in assay [2], 17 µM in assay [3] and more than 100 µM in the assay listed under Mus musculus [4].
